Tests used:
Type in all cases: functional
Mythimna separata [1] = experiment: Insecticidal activity against second-instar larvae of Mythimna separata (Oriental armyworm) fed on compound-treated mealie leaves at pLC50 measured after 5 days
Method in brief: (§1)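 Second-instar Pseudaletia separata larvae were fed compound-treated mealie leaves, with fresh treated leaves added daily, at about 20 °C in a well-ventilated room. Percent mortality at 5 days was based on the number and size of live larvae relative to untreated controls. LC50 values are in μg/mL and were converted to pLC50 (−log LC50).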

Mythimna separata [2] = experiment: Insecticidal activity against second-instar larvae of Mythimna separata (Oriental armyworm) fed on compound-treated mealie leaves measured after 5 days; conditions: 120 h; method in brief: as §1
Spodoptera eridania = experiment: Insecticidal activity against second-instar larvae of Spodoptera eridania fed on compound-treated corn leaves measured after 5 days; conditions: 120 h

Structure (SMILES) | mortality (Mythimna separata [1]) [%] | LC50 (Mythimna separata [2]) [mM] | LC50 (Spodoptera eridania) [µM]
Fc1cccc(-c2nnc(COc3ccc(Cl)cc3)o2)c1 | 0 | > 1 | 
CC1(C)C(C=C(Cl)Cl)C1c1nnc(-c2cccs2)o1 (mixture of isomers) | 0 | > 1 | 
Clc1ccc(-c2nnc(-c3ccc(Cl)cc3Cl)o2)c(Cl)c1 |  |  | 10.2
Clc1ccc(OCc2nnc(-c3cccnc3Cl)o2)cc1 | 0 | > 1 | 
Clc1ccc(OCc2nnc(-c3ccc(Cl)cc3Cl)o2)cc1 |  | 0.0158 | 
CC1(C)C(C=C(Cl)Cl)C1c1nnc(-c2cc(F)c(Cl)cc2Cl)o1 (configuration not stated) |  |  | 562
Fc1cc(-c2nnc(COc3ccccc3Cl)o2)c(Cl)cc1Cl |  | 0.0145 | 
COc1ccc(-c2nnc(C3C(C=C(Cl)Cl)C3(C)C)o2)cc1 (mixture of isomers) | 0 | > 1 | 
Fc1cc(-c2nnc(-c3ccc(Cl)cc3Cl)o2)c(Cl)cc1Cl |  |  | 5.25
CC1(C)[C@@H](C=C(Cl)Cl)[C@@H]1c1nnc(-c2ccc(Cl)cc2Cl)o1 (relative stereo) |  | 0.123 | 
Fc1cc(-c2nnc(-c3cc(F)c(Cl)cc3Cl)o2)c(Cl)cc1Cl |  |  | 1.78
Clc1ccc(OCc2nnc(-c3ccc(Cl)cc3Cl)o2)c(Cl)c1 |  | 0.776 | 
Clc1ccc(OCc2nnc(-c3ccc(Cl)nc3)o2)cc1 | 7 | > 1 | 
CC1(C)C(C=C(Cl)Cl)C1c1nnc(/C=C/c2ccccc2)o1 (mixture of isomers) | 0 | > 1 | 
CC1(C)C(C=C(Cl)Cl)C1c1nnc(-c2ccc(Cl)cc2)o1 (mixture of isomers) | 0 | > 1 | 
CC1(C)C(C=C(Cl)Cl)C1c1nnc(-c2cccc(F)c2)o1 (configuration not stated) |  |  | 759
Fc1cc(-c2nnc(COc3ccc(Cl)cc3Cl)o2)c(Cl)cc1Cl |  | 1.7 | 
Fc1cccc(-c2nnc(-c3cc(F)c(Cl)cc3Cl)o2)c1 |  |  | 51.3
CC1(C)[C@@H](C=C(Cl)Cl)[C@@H]1c1nnc(-c2ccccc2)o1 (relative stereo) |  | 1.38 | 
Fc1cc(-c2nnc(COc3ccc(Cl)cc3)o2)c(Cl)cc1Cl |  | 0.055 | 
